Here are results for ten compounds from ChEMBL document CHEMBL1138232, “Optimization of naphthalimide-imidazoacridone with potent antitumor activity leading to clinical candidate (HKH40A, RTA 502)” (J Med Chem, 2007).

Where only a bound is given, the exact number is not on record here.

In experiment [1] the test system is HCT-116. Nature of the experiment: Growth inhibition of human HCT116 cells after 5 days by MTT assay. Format: functional. The following applies: HCT-116, 120 h. The gist of the method: (§1)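 MTT assay after 5 day continuous exposure. GI50, TGI and LC50 calculated from the MTT data. Means ± SD of at least three independent experiments; coefficients of variation 10-20%. Compounds used as tri(methanesulfonate) salts.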

Experiment [2] can be described thus: Growth inhibition of human Hep3B cells after 5 days by MTT assay. As to conditions: 120 h; for CC50: read-out: LC50 (the source's name). Format: functional, Hep 3B2. The gist of the method:
as §1
In general terms: Tetrazolium assays rely on reduction of a dye to a coloured formazan, in cell work by metabolically active cells.

Experiment [3] has as its system HT-29. Description: Growth inhibition of human HT29 cells after 5 days by MTT assay. Format: functional. As to conditions: HT-29, 120 h; for CC50: read-out: LC50 (the source's name). The gist of the method:
as §1

A further experiment relates to ASPC1. Description: Antitumor activity against p53 null human ASPC1 cells. Format: functional, cell-based.
In experiment [4] the test system is HCT-116. Nature of the experiment: Cell cycle arrest in HCT116 cells assessed as accumulation at G1 phase at 50 nM after 72 hrs. Format: functional, Homo sapiens. The gist of the method:
(§2)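 HCT116 cells exposed to 50 nM drug for 72 h, then cell-cycle distribution analysed. Sub-G1, G1, S and G2/M fractions reported as percent of cells, with untreated control cells for comparison.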

Another experiment has as its system RKO. Description: Antitumor activity against human RKO cells expressing wild type p53. Format: functional. As to conditions: read-out: LC50 (the source's name). The gist of the method:
(§3)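 Compounds tested as tri(methanesulfonate) salts, soluble in water and dilute buffers. Human tumour cells carrying wild-type or mutated p53 were exposed for 5 days, and viability was read by MTT assay. GI50, TGI and LC50 were calculated from the MTT data. Values are means ± SD of at least three independent experiments, with coefficients of variation of 10–20%.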

Experiment [5] concerns HCT-116. Nature of the experiment: Cell cycle arrest in HCT116 cells assessed as accumulation at G2/M phase at 50 nM after 72 hrs. Format: functional, Homo sapiens. The gist of the method: as §2
Experiment [6] relates to HCT-116. Nature of the experiment: Cell cycle arrest in HCT116 cells assessed as accumulation at Sub G1 phase at 50 nM after 72 hrs. Format: functional, Homo sapiens. A digest of the protocol:
as §2

Experiment [7] deals with HCT-116. Description: Antitumor activity against human HCT116 cells expressing wild type p53. Format: functional. The following applies: read-out: LC50 (the source's name). The gist of the method: as §3
The subject of another experiment is PC-3. Nature of the experiment: Antitumor activity against PC3 cells expressing mutated p53. Format: functional, cell-based. The following applies: Homo sapiens. The gist of the method: as §3
The subject of a further experiment is COLO 205. Nature of the experiment: Antitumor activity against human Colo205 cells expressing mutated p53. Format: functional, cell-based. The gist of the method:
as §3

Experiment [8] has as its system HT-29. Description: Antitumor activity against HT29 cells expressing mutated p53. Format: functional, cell-based. The following applies: Homo sapiens. The gist of the method:
as §3

Experiment [9] relates to HCT-116. Nature of the experiment: Cell cycle arrest in HCT116 cells assessed as accumulation at S phase at 50 nM after 72 hrs. Format: functional, Homo sapiens. The gist of the method:
as §2

Experiment [10] can be described thus: Antitumor activity against human 10.05 cells expressing mutated p53. Format: functional, cell-based. A digest of the protocol: as §3
Another experiment deals with MIA PaCa-2. Description: Inhibition of tumor growth in PaCa2 cells xenografted nu/nu mouse at 80 mg/kg. As to conditions: read-out: TGI. Format: functional, Homo sapiens. A digest of the protocol:
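PaCa-2 tumour fragments implanted on the flank of nu/nu mice, 10 per group. Intraperitoneal treatment, Q3Dx4, started 12 days post-inoculation at 80 mm3 tumour volume. Tumour growth inhibition measured.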

`O=C1c2cccc3cccc(c23)C(=O)N1CCCN1CCN(CCCNc2ccc3ncn4c5ccccc5c(=O)c2c34)CC1`: in the experiment on HCT-116 [1], growth was halved (GI50) at 15 nM and the LC50 (as a rule, the concentration that kills 50% of the test population) came out at 1000 nM. In addition, in [2], the GI50 (usually the concentration giving 50% growth inhibition) came out at 22 nM and the CC50 was determined as 1000 nM. For the same compound, in the experiment on HT-29 [3], halving of growth (GI50) required 11 nM and the CC50 was 1000 nM.

As for `COc1ccc2c(c1)c(=O)c1c(NCCCN3CCN(CCCN4C(=O)c5cccc6cccc(c56)C4=O)CC3)ccc3ncn2c31`, the GI50 stood at 3.5 nM in the experiment on HCT-116 [1], 3.5 nM in experiment [2] and 3 nM in the experiment on HT-29 [3]. The LC50 in the experiment on HCT-116 [1] was 70 nM. Also, the CC50 in [2] was found to be 330 nM; in the experiment with HT-29 [3], 1000 nM.

Turning to `Nc1cc2c3c(cccc3c1)C(=O)N(CCCN1CCN(CCCNc3ccc4ncn5c6ccc(F)cc6c(=O)c3c45)CC1)C2=O`, in the experiment with HCT-116 [1], it took 2.2 nM to inhibit growth by half (GI50) and the LC50 came out at 80 nM. In addition, in the experiment on HT-29 [3], halving of growth (GI50) required 8 nM and the CC50 was 750 nM.

On to `O=C1c2cccc3cc([N+](=O)[O-])cc(c23)C(=O)N1CCCN1CCN(CCCNc2ccc3ncn4c5ccccc5c(=O)c2c34)CC1`, for which the IC50 – broadly, the point on the concentration scale where inhibition reaches its midpoint – with ASPC1 is 350 nM; in the experiment on PC-3, above 1000 nM; in the experiment with COLO 205, 500 nM; in the experiment with HT-29 [8], 550 nM; in [10], 300 nM. Besides, the Activity in the experiment on HCT-116 [4] is listed as 37.9%; in the experiment on HCT-116 [5] it was 45%; in the experiment on HCT-116 [6], 15.5%; in the experiment with HCT-116 [9] it was 1.3%. For the same compound, the CC50 came to 40 nM in the experiment on RKO, 380 nM in experiment [2], 40 nM in the experiment with HCT-116 [7] and 550 nM with HT-29 [3]. Besides, the 50% growth inhibitory concentration (GI50) in the experiment on HCT-116 [1] was 1 nM; in [2], 4 nM; in the experiment with HT-29 [3], 2 nM. The compound also yielded a 50% lethal concentration (LC50) in the experiment with HCT-116 [1] of 40 nM.

For `O=C1c2cccc3cc([N+](=O)[O-])cc(c23)C(=O)N1CCCN1CCN(CCCNc2ccc3ncn4c5ccc(F)cc5c(=O)c2c34)CC1`, in the experiment on HCT-116 [1], the GI50 came to 1 nM and the median lethal concentration (LC50) was found to be 40 nM. Besides, in experiment [2], the 50% growth inhibitory concentration (GI50) is 4 nM and the CC50 worked out at 400 nM. For the same compound, in the experiment on HT-29 [3], the GI50 was determined as 2 nM and the CC50 amounted to 600 nM.

In the experiment with HCT-116 [1], `Cc1ccc2c(c1)c(=O)c1c(NCCCN3CCN(CCCN4C(=O)c5cccc6cc([N+](=O)[O-])cc(c56)C4=O)CC3)ccc3ncn2c31` yielded a concentration for 50% growth inhibition (GI50) of 3.5 nM and an LC50 of 30 nM.

In the experiment with HCT-116 [1], `Cc1cccc2c1c(=O)c1c(NCCCN3CCN(CCCN4C(=O)c5cccc6cc([N+](=O)[O-])cc(c56)C4=O)CC3)ccc3ncn2c31` had a concentration for 50% growth inhibition (GI50) of 3 nM and an LC50 of 30 nM.

As for `O=C1c2cccc3c([N+](=O)[O-])ccc(c23)C(=O)N1CCCN1CCN(CCCNc2ccc3ncn4c5ccccc5c(=O)c2c34)CC1`, the results for the 50% growth inhibitory concentration (GI50) (in the experiment on HCT-116 [1]; in [2]; in the experiment with HT-29 [3]) were 5.5 nM, 18 nM and 15 nM, respectively. The compound further came in with an LC50 in the experiment with HCT-116 [1] above 1000 nM. In addition, the CC50 (in experiment [2]; in the experiment with HT-29 [3]) was 1000 nM each time.

In the experiment on HCT-116 [1], `COc1ccc2c(c1)c(=O)c1c(NCCCN3CCN(CCCN4C(=O)c5cccc6c([N+](=O)[O-])ccc(c56)C4=O)CC3)ccc3ncn2c31` displayed a concentration for 50% growth inhibition (GI50) of 3 nM and an LC50 of 350 nM. In [2], it took 5 nM to inhibit growth by half (GI50) and the CC50 was 800 nM. For the same compound, in the experiment on HT-29 [3], the GI50 stood at 4 nM and the CC50 was 1000 nM.

As for `Nc1ccn([C@@H]2O[C@H](CO)[C@@H](O)C2(F)F)c(=O)n1` [GEMCITABINE], the inhibition in vivo at 80 mg/kg in the experiment with MIA PaCa-2 was determined as 85.3%.
